MT1-MMP act inh – blockers of MT1-MMP proenzyme processing, primary screen, HT1080 RFP-PRO-GFP cells, GFP/RFP fluorescence. GFP/RFP ratio fluorescence, overnight; percent of plate control window, DMSO zero. GFP/RFP ratio change, % at 20 µM. 360,000 compounds, 0.061% hits. Matrix metalloproteinase-14 (Homo sapiens), P50281. AID 651647, 2012;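 active = GFP/RFP ratio change of at least 30% with cell ATP level not reduced by more than half and red fluorescence within 50% of control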
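Assay system: RFP-PRO-GFP reporter HT1080 cells; read-out basis: GFP/RFP fluorescence ratio; benchmarks: DMSO wells and RFP-L50D-GFP cells; doses: 20 µM single dose, 1% DMSO; schedule: overnight cell settling, then overnight compound exposure, 37 °C, 5% CO2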
Vif inh – HIV Vif self-association inhibitors, primary screen, imaging, HEK293T, single point. HEK293T cells, Vif self-association by quenched fluorescence, 24 h. inhibition, % at 7.49 µM. 340,000 compounds, 0.35% hits; in the data active = inhibition above about 50%, passing the limit was not always enough
DAGLB inh – DAGLB lipase inhibitors, primary screen, biochemical, fluorescence, HTS | HEK293T DAGLB membrane lysate, EnzChek fluorogenic substrate | Diacylglycerol lipase-beta (Homo sapiens), Q8NCG7 | 340,000 compounds, 0.059% hits | inhibition, % at 5.17 µM; in the data active = inhibition above about 34%;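 also: 0% = enzyme with vehicle and 100% = wells lacking enzyme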
Target sequence (Q8NCG7 whole entry, looked up): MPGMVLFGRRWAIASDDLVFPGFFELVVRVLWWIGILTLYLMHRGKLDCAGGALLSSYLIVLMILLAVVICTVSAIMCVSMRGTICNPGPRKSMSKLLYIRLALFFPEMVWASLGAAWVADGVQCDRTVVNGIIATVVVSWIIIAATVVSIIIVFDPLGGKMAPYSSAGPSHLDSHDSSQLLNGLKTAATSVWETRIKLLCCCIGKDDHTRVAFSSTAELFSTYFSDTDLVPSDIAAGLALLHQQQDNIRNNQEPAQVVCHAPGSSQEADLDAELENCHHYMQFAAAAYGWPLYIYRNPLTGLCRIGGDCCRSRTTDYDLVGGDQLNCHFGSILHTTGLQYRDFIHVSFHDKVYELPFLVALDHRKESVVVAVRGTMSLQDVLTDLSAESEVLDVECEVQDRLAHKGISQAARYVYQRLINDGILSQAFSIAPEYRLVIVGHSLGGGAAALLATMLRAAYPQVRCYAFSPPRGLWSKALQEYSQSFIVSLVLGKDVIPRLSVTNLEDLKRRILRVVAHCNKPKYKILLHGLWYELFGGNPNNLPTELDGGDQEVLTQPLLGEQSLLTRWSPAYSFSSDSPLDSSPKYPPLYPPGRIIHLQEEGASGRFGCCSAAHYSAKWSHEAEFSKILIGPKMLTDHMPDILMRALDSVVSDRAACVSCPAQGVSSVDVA
HCV core dimer – inhibitors of HCV core protein dimerization, primary screen, biochemical, TR-FRET, high-throughput. 300,000 compounds, 0.33% hits. inhibition, % at 5 µM. AID 1899, 2009. TR-FRET GST/Flag-core106 dimerization, 1536-well;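 active = inhibition above the mean of all tested compounds plus 3 SD, set per screening campaign, cut at about 45% in these data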
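Assay system: Tagged HCV core106 pair (GST and Flag) | Buffer or medium: KF-containing HEPES buffer, pH 7.45, DTT, CHAPS, BSA | Also added: Eu donor and XL665 acceptor anti-tag antibodies | Dosing: One concentration, 5 µM, in 0.5% DMSO | Timing: 4 h at 22.5 °C | Technique: TR-FRET 671 and 617 nm emission | Repeats: Singlicate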
NR2E3 ag-1 – NR2E3 agonists in two-hybrid cells, primary screen, cell-based, luminescence, CHO-S, Gal4-NCOR/VP16-NR2E3. Photoreceptor-specific nuclear receptor (Homo sapiens), Q9Y5X4. 360,000 compounds, 0.35% hits. inhibition of corepressor binding, % at 3.98 µM. luciferase;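 active = inhibition above the mean of all tested compounds plus 3 SD, cut at about 70% in these data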;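 also: 0% = DMSO with NR2E3 transfected cells and 100% = cells lacking NR2E3 construct; higher means lower luciferase signal from less NR2E3 corepressor binding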
NR2E3 ag-2 – inhibitors of NR2E3-RetCOR corepressor binding, primary screen, NR2E3 agonist project, biochemical, TR-FRET, GST-NR2E3, biotin-RetCOR | 320,000 compounds, 0.12% hits | Photoreceptor-specific nuclear receptor (Homo sapiens), Q9Y5X4 | 1536-well | inhibition of corepressor binding, % at 4.78 µM | AID 2300, 2010;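 active = percent inhibition above the cutoff of mean plus 3 SD of all tested compounds, set per screening campaign, cut at about 20% in these data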;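 also: 0% = DMSO wells and 100% = biotin wells as full block of FRET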
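Test system – NR2E3–RetCOR corepressor complex · Quantity – NR2E3 fusion 1.35 nM · Buffer or medium – Tris pH 7.5 · Incubation – Compound–protein incubation for 5 h at 4 °C · Technique – TR-FRET, Eu(K)-anti-GST donor, streptavidin-D2 acceptor, ex 340, em 617/671 nm · Evaluation – percent inhibition of 671/617 nm emission ratio versus biotin and DMSO controls · Plate – 1536-well format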
NR2E3 ag conf – NR2E3 agonist confirmation in cells, cell-based, luminescence, CHO-S two-hybrid; shares compounds with NR2E3 ag-1; CHO-S mammalian two-hybrid NR2E3-NCOR, luciferase luminescence; inhibition, % at 3.98 µM; 2,300 compounds, 51% hits; AID 624378, 2012;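 active = average inhibition above a cutoff equal to the mean inhibition of all tested compounds plus one SD, cut at about 70% in these data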;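 also: 0% = DMSO in NR2E3 cells and 100% = DMSO in cells lacking NR2E3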
GAL4-VP16 luc – GAL4-VP16 reporter modulators, confirmation, counter-screen for NR2E3 agonist project, cell-based, luminescence, CHO-S, high throughput | 2,300 compounds, 29% hits | inhibition, % at 3.98 µM | shares compounds with NR2E3 ag-1 | CHO-S GAL4-VP16 luciferase reporter;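 active = mean inhibition above a cutoff equal to the average over all tested compounds plus one standard deviation, cut at about 70% in these data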;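 also: luciferase from a UAS reporter driven by GAL4-VP16 transactivation; 0% = DMSO with VP16-transfected cells and 100% = DMSO with cells lacking VP16; higher means less reporter light so more repression of VP16 activity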
An asterisk follows results filed as active; x = not tested or not shown. Compounds with a hit are over-represented: about 1.1% of the library has one in this group of screens.

SMILES	MT1-MMP act inh	Vif inh	DAGLB inh	HCV core dimer	NR2E3 ag-1	NR2E3 ag-2	NR2E3 ag conf	GAL4-VP16 luc
CC(OCC(O)CN1CCN(S(=O)(=O)c2ccc(Cl)cc2)CC1)c1ccc(Cl)cc1 (stereo unspecified)	-5	x	-4	x	51	x	59	45
Cn1c(=O)c2c(nc3n2CC(COc2ccccc2)O3)n(C)c1=O (stereo unspecified)	0	-4	4	x	-19	x	x	x
NC(=O)CSc1nc2ccc([N+](=O)[O-])cc2[nH]1	1	-6	1	13	-54	-1	x	x
Cc1c(C(C)NC(=O)c2cc(COc3cccc4cnccc34)on2)cnn1C (stereo unspecified)	1	-20	1	3	72*	3	53	61
COc1cccc(CNc2nc(NCc3ccccc3)nc3ccsc23)c1	-7	-2	x	x	60	x	51	53
Cc1nn(Cc2ccc(Cl)c(Cl)c2)c(C)c1NC(=O)c1sc2ccccc2c1Cl	-4	23	-10	12	51	0	57	29
CC(=O)Nc1ccc(C(=O)CN2C(=O)CSC2=O)cc1	0	12	1	-2	-31	-3	x	x
CCC(=O)N1CCC1(C)C(=O)Nc1ccc2c(c1)OCO2 (stereo unspecified)	0	1	x	x	-3	x	x	x
CCC(C)C(NC(=O)OC(C)(C)C)C(=O)NC(C(=O)NC(C)C(N)=O)C(C)C (stereo unspecified)	0	3	1	-1	5	0	x	x
CC(C)NC(=O)C1(C)CN(S(C)(=O)=O)CC(=O)N1Cc1ccc2c(c1)OCO2 (stereo unspecified)	5	x	x	x	x	x	x	x
COc1ccc(N2CC(C(=O)N[C@@H](C)C(=O)NCc3ccccc3OC)CC2=O)cc1 (stereo partly specified)	0	-5	-1	2	-15	-1	x	x
Cc1nnsc1C(=O)NC1CCCc2c1cnn2-c1ccc(C(C)(C)C)cc1 (stereo unspecified)	9	-18	-4	-2	93*	0	78*	75*
COc1ccc(C)cc1NC(=O)c1ccccc1NS(=O)(=O)c1ccc(Cl)s1	4	-16	28	18	101*	3	99*	90*
COC(=O)c1c(C)c2c(C)cc3ccccn3c-2c1C(=O)OC	-27	x	0	-21	-6	1	x	x
CN(CC/C=C1/c2ccccc2CSc2ccccc21)CCCO	1	-10	0	-4	-3	0	x	x
COc1ccc(OC)c(NC(=O)Cc2nn(C)c(=O)c3ccccc23)c1	5	x	-2	7	38	1	x	x
CCCCC(=O)N/N=C/c1ccc(Sc2cccc3cccnc23)o1	-1	-16	0	11	86*	-1	-33	-18
Cc1nn(-c2ccccc2)c2sc(C(=O)NC3CCCCC3)cc12	-2	16	-8	6	-31	-3	x	x
COc1ccccc1CNc1nc(Nc2ccccc2OC)c2sccc2n1	6	x	x	x	57	x	54	43
C=C1C(=O)O[C@H]2[C@H]1[C@H](OC(=O)/C(C)=C\C)C[C@]1(CO1)[C@@H]1[C@H](OC(C)=O)C=C(C)[C@]21O	-3	8	0	x	-16	x	x	x
O=C(NCc1cccc(F)c1)C1CCN(C(=O)c2sccc2-n2cccc2)CC1	-2	2	-1	-1	-3	-1	x	x
CC(=O)Nc1ccc(NC(=O)C(C)OC(=O)c2ccc(S(=O)(=O)N3CCCCCC3)cc2)cc1 (stereo unspecified)	-10	1	9	x	-16	x	x	x
O=C(NC(=S)N1CCN(c2nc(-c3ccccc3)cs2)CC1)c1cncc(Br)c1	6	24	5	22	62	0	40	39
Cc1cc(=O)oc2cc(OCC(=O)NC3(C#N)CCCCC3)ccc12	-4	x	-7	x	-8	x	x	x
Cc1ccc(C(=O)C2=C(O)C(=O)N(Cc3ccco3)C2c2ccc(N(C)C)cc2)o1 (stereo unspecified)	0	-1	3	-4	-22	10	x	x
SMILES	MT1-MMP act inh	Vif inh	DAGLB inh	HCV core dimer	NR2E3 ag-1	NR2E3 ag-2	NR2E3 ag conf	GAL4-VP16 luc
COc1ccc(Cl)cc1Cn1c(C)c(C(=O)NCc2ccc(F)cc2)sc1=O	-3	-3	x	x	49	x	45	1
CCOC(=O)C1CCN(C(=O)C(CC)c2ccccc2)CC1 (stereo unspecified)	13	-1	0	1	-8	2	x	x
COc1ccc2oc(/C=C/N(C)C)c(C(=O)c3ccc(Cl)cc3)c2c1	7	4	10	2	-13	1	x	x
O=c1c2c([nH]n1-c1ccccc1)C[C@@H](C1CCCCC1)O[C@H]2c1ccc(F)cc1	6	x	x	x	57	x	10	-17
CC1(C(=O)Nc2ccc(Cl)c(Cl)c2)CCN1C(=O)Cc1ccc(-c2ccccc2)cc1 (stereo unspecified)	8	-31	x	x	68	x	93*	73*
Cc1cccn2c(=O)c3cc(C#N)c(=NC(=O)c4ccco4)n(Cc4ccco4)c3nc12	-21	-3	1	27	-18	-1	x	x
CC(C)CCNC(=O)CN(Cc1ccco1)C(=O)c1snc(C(N)=O)c1N	x	-13	-3	13	49	-2	4	7
NC(=O)C12CCCC(Br)(CCC1)C2	-2	-3	0	1	0	-1	x	x
CCCCOc1ccc(C(=O)Oc2cccnc2)cc1	4	-6	-8	-5	12	-1	x	x
O=C(c1csc2ccccc12)N1CCN(c2ccc(Cl)c(Cl)c2)CC1	4	-16	-5	5	57	2	81*	61
Cc1ccc(N=Cc2nc(-c3ccc(C)cc3)oc2O)cc1	5	-2	-3	x	-5	x	x	x
O=C(O)CC1Sc2ccccc2NC1=O (stereo unspecified)	-1	6	-2	-7	-30	3	x	x
CCOC(=O)c1cnc2cc(F)c(F)cc2c1N1CCOCC1	1	-5	-1	-4	-13	0	x	x

Bioassay records as filed in PubChem BioAssay.
